Bioassay records deposited in PubChem by Broad Institute.
S100A4 MyoIIA: blocks human S100A4 binding to myosin IIA peptide; S100A4/TAMRA-MyoIIA peptide fluorescence polarization; inhibition, % at 10.7 µM; actives 0.14% (n = 360,000); AID 652163;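 active = mean inhibition of at least 70% across replicates, with every replicate also reaching that level; inconclusive = mean inhibition reaches 70% but some replicates fall short; inactive = mean inhibition below 70%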
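Test system – S100A4 monomer (human) · Compound – single-point compound testing · Schedule – 5 min incubation before reading · Probe or stimulus – TAMRA-labelled myosin IIA heavy-chain peptide probe, 5 nM · Benchmarks – neutral control DMSO, positive control TFP · Medium – Calcium-containing HEPES buffer, pH 7.2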
CAL PDZ FP-1: blocks peptide binding to the human CAL PDZ domain | purified CAL PDZ, TMR-peptide fluorescence polarization, 1 h | inhibition, % at 24.9 µM | actives 0.92% (n = 300,000) | AID 602252;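 active = mean inhibition of at least 30% with at least half of replicates also reaching 30%; inconclusive = no clear call, values can overlap the other calls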;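 note: 0% = DMSO neutral control and 100% = excess unlabeled competitor peptide PRC23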
CAL PDZ FP-2: blocks peptide binding to human CAL PDZ domain | actives 0.02% (n = 330,000) | purified CAL PDZ, TMR-peptide fluorescence polarization, 1 h | Q9HD26 | inhibition, % at 20 µM;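 active = highest replicate inhibition of at least 40%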;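 note: plate controls were DMSO neutral control wells for no effect and unlabeled competitor peptide control wells for full effect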
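Test system: purified CerCALP PDZ construct; Compound dosing: one concentration, 20 µM compound; Also added: TMR-labelled reporter peptide T*-PRC34 bound in PDZ groove; Read-out: inhibition from polarization loss; Controls: unlabelled peptide and DMSO controls; Signal: FP readout, S and P plane fluorescence; Incubation: 1 h at RT.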
SIRT5 block: inhibitors of human sirtuin-5 desuccinylase. inhibition, % at 15 µM. actives 1.1% (n = 330,000). Purified SirT5, succinyl-peptide AMC, trypsin-coupled fluorescence. Q9NXA8; in the data active = inhibition above about 15%; inconclusive = no clear call, values can overlap the other calls
ERAP1 HTS inh: inhibitors of human ERAP1 aminopeptidase; Q9NZ08; recombinant ERAP1, Leu-AMC fluorescence, 60 min; inhibition, % at 10.7 µM; actives 0.15% (n = 340,000); AID 652197;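 active = mean replicate inhibition of at least 30%, or all replicates individually reaching that 30% level; inactive = mean below 30% and not every replicate reaching it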;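 note: 0% = neutral control wells and 100% = L-leucinethiol positive control wells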
Target sequence (Q9NZ08 whole entry, looked up): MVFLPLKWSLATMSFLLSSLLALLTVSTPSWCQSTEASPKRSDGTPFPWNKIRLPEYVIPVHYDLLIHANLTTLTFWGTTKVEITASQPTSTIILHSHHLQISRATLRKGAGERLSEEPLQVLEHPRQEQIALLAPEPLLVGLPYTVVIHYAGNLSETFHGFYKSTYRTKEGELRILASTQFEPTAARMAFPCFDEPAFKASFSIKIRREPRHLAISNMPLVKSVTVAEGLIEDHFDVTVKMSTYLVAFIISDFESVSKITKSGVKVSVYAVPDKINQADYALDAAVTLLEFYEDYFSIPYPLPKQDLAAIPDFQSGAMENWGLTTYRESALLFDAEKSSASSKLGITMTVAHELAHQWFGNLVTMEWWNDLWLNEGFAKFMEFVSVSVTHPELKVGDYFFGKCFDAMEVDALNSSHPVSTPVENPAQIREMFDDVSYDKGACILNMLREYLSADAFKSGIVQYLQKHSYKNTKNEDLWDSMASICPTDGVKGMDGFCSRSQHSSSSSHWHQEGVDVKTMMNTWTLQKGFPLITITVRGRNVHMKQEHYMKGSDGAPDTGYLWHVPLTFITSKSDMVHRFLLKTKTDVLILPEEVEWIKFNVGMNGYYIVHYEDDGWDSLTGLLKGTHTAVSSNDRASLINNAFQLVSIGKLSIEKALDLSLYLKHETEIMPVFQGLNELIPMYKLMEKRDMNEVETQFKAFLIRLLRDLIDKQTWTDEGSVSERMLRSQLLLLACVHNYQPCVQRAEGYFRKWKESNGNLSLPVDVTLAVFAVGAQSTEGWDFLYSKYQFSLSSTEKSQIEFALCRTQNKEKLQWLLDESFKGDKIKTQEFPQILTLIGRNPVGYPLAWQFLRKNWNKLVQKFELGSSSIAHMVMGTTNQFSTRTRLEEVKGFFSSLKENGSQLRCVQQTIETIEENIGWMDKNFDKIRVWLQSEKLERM
DENV2 CPE: DENV2-induced cell death inhibition | actives 1.7% (n = 350,000) | DENV2-infected cells, cytopathic effect rescue, plate reader | CPE inhibition, % at 9.99 µM; in the data active = CPE inhibition above about 20%, passing the limit was not always enough; inconclusive = no clear call, values can overlap the other calls; tested in BHK-21 cells;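 note: 0% = median of neutral control wells and 100% = median of positive control wells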
Active calls of the source: *; u = inconclusive; x = not tested or not shown; + = active, no number; ! = not confirmed by another sample. Hits are enriched below; roughly 2.9% of the tested compounds scored in any of these assays.

SMILES | S100A4 MyoIIA | CAL PDZ FP-1 | CAL PDZ FP-2 | SIRT5 block | ERAP1 HTS inh | DENV2 CPE
COc1ccc(S(=O)(=O)N(C)C[C@@H]2Oc3c(NC(=O)CCCCCC(=O)Nc4ccccc4N)cccc3C(=O)N([C@H](C)CO)C[C@@H]2C)cc1 | 1 | x | x | x | -2 | 36*
COC(=O)[C@H]1[C@H](CO)[C@H]2Cn3c(cccc3=O)[C@H]2N1CC1CCCCC1 | 11 | x | x | 0 | 1 | -2
O=C(OCC(=O)N1CCOCC1)c1ccc(O)cc1 | -4 | 126* | 0 | 0 | 2 | 9
COc1ccc(-c2ccc([C@@H]3[C@@H](CO)N4CCCCN(CC5CCOCC5)C[C@H]34)cc2)cc1 | 2 | x | x | -2 | -2 | 48*
O=C(Nc1cccc(Cl)c1)c1csc([C@@H]2C[C@H](O)[C@@H](CO)O2)n1 | 4 | x | x | x | 2 | 36*
O=C(N[C@H]1CC[C@H](CCNS(=O)(=O)c2ccccc2Cl)O[C@H]1CO)c1ccc(F)cc1 | 1 | x | x | -2 | -1 | -14
C[C@@H]1CN([C@@H](C)CO)C(=O)c2cccc(NC(=O)Nc3ccc4c(c3)OCO4)c2O[C@H]1CN(C)Cc1ccc2c(c1)OCO2 | 8 | x | x | -1 | 1 | 22*
CCNC(=O)Nc1ccc2c(c1)C(=O)N(C)[C@@H]1CC[C@@H](CC(=O)NCCN3CCCC3)O[C@H]1CO2 | x | x | x | x | x | 3
CC(C)C#Cc1ccc([C@@H]2[C@@H](CO)N3C(=O)CN(C(=O)NC4CCCC4)C[C@H]23)cc1 | 6 | x | x | 11 | -3 | -4
O=C(Nc1ncc(S(=O)(=O)c2ccc([N+](=O)[O-])cc2)s1)c1ccccc1F | 10 | x | 0 | 22* | -2 | 8
CC(C)CC#Cc1ccc2c(c1)O[C@H](CN(C)C(=O)Nc1ccccc1F)[C@@H](C)CN([C@H](C)CO)S2(=O)=O | -9 | x | x | 7 | 0 | -16
COc1cccc(NC(=O)N(C)C[C@H]2Oc3ncc(C4=CCCCC4)cc3C(=O)N([C@H](C)CO)C[C@@H]2C)c1 | 22 | x | x | 20* | 4 | u
CCNC(=O)C[C@H]1CC[C@@H]2[C@@H](COc3ccc(NC(=O)Nc4c(C)noc4C)cc3C(=O)N2C)O1 | -4 | x | x | 2 | -1 | -3
CCCNC(=O)N1CC2(CCN(CC3CCOCC3)CC2)c2c(n(C)c3cc(OC)ccc23)[C@@H]1CO | x | x | x | x | x | 12
CC(=O)NC1=NN(C(C)=O)C2(CCCC2)S1 | 2 | -5 | -1 | x | 2 | x
C[C@H]1CN([C@@H](C)CO)S(=O)(=O)c2ccc(C3=CCCC3)cc2O[C@H]1CN(C)Cc1ccccn1 | -9 | x | x | 2 | 3 | 8
C[C@@H]1CN([C@H](C)CO)C(=O)Cc2cc(NC(=O)Nc3ccccc3)ccc2O[C@@H]1CN(C)Cc1ccccc1 | 5 | x | x | 1 | 1 | 2
CCN1C(=O)/C(=C\N(C(C)=O)c2ccccc2)OC1=S | x | -4 | -1 | x | x | x
O=C(C[C@H]1CC[C@H]2[C@@H](COC[C@H](O)CN2C(=O)Nc2ccc(F)cc2)O1)NC1Cc2ccccc2C1 | 15 | x | x | 3 | -1 | 43*
CCc1ccccc1NC(=O)c1cnc2n(c1=O)CCS2 | -3 | x | -1 | -1 | -2 | 35*
C[C@H](CO)N1C[C@H](C)[C@H](CN(C)S(C)(=O)=O)Oc2c(NS(=O)(=O)c3ccccc3)cccc2C1=O | 2 | x | x | -2 | 0 | -5
CCC(=O)N1CC[C@@H]2[C@H]1c1cc(C#Cc3ccccc3)ccc1N[C@@H]2CO | -5 | x | x | 3 | 0 | 0
C[C@H](CO)N1C[C@H](C)[C@@H](CN(C)C(=O)NC2CCCCC2)Oc2ccc(NS(C)(=O)=O)cc2C1=O | -3 | 1 | 0 | 0 | -1 | 29*!
CCS(=O)(=O)N1CCCCN2[C@H](C1)[C@H](c1ccc(-c3ccc(C#N)cc3)cc1)[C@@H]2CO | 5 | x | x | 5 | 4 | 2
Cn1c(N)c(C(=O)COC(=O)Cc2ccc(Cl)c(Cl)c2)c(=O)n(C)c1=O | 0 | -7 | -1 | 1 | 2 | 57*
SMILES | S100A4 MyoIIA | CAL PDZ FP-1 | CAL PDZ FP-2 | SIRT5 block | ERAP1 HTS inh | DENV2 CPE
COc1ccc(NC(=O)N(C)C[C@@H]2Oc3ccc(N(C)C)cc3C(=O)N([C@@H](C)CO)C[C@H]2C)cc1 | 14 | x | x | 1 | 5 | -5
COCCCn1c(C(=O)NC2CCCCC2C)cc2c(=O)n3cccc(C)c3nc21 (stereo unspecified) | -5 | 0 | -2 | -11 | 1 | 8
CN(C)CCNc1nc2sc3c(c2c(=O)n1-c1ccccc1)CCCCC3 | -1 | 0 | 2 | -1 | 11 | 4
C[C@@H]1CCCCO[C@@H](CN(C)C(=O)CCC(F)(F)F)[C@@H](C)CN([C@@H](C)CO)C(=O)c2cc(NC(=O)c3ccccc3)ccc2O1 | 97* | x | x | 7 | -7 | 157*
COc1cccc(CN(CCC(C)C)S(=O)(=O)c2cc(Br)ccc2Br)c1 | 8 | -1 | 0 | 28* | x | -10
O=C(N[C@H]1CC[C@@H](CCn2cc(-c3cccnc3)nn2)O[C@H]1CO)c1ccccc1F | 2 | x | x | -6 | 1 | 12
O=C(CSc1nc2nn(-c3ccccc3)c(=O)c-2c2n1CCCCC2)Nc1ccc(OC(F)F)cc1 | -7 | 127* | 5 | -2 | 1 | -2
O=C1CCCn2cc(nn2)COC[C@@H](Cc2ccccc2)N1 | 117* | x | x | 8 | 1 | 0
O=C(C[C@@H]1CC[C@@H]2[C@H](COC[C@H](O)CN2C(=O)Nc2ccc(Cl)c(Cl)c2)O1)NCc1ccc(Cl)c(Cl)c1 | -13 | x | x | 5 | -1 | 44*
CN(C(=O)CSCC(=O)Nc1ccc(Cl)cc1)C1CCCCC1 | -1 | -7 | -1 | 0 | 3 | 62*
COc1ccc2c3c([nH]c2c1)[C@H](CO)N(C(=O)C1CCOCC1)CC31CCN(C(=O)NC(C)C)CC1 | -11 | x | x | -4 | 0 | -3
CCCN(CC(=O)Nc1ccccc1C)C(=O)COc1c(C)cccc1C | 1 | 45* | 0 | -1 | 4 | -5
C[C@H](CO)N1C[C@H](C)[C@H](CN(C)S(=O)(=O)c2ccc(Cl)cc2)Oc2ccc(NC(=O)Nc3ccc4c(c3)OCO4)cc2CC1=O | 9 | x | x | 1 | 3 | 0
